Assays:
HOP-92 [1] = assay: Growth inhibition against human HOP-92 cells incubated for 48 hrs by sulforhodamine B assay; assay type: functional
T47D = assay: Antiproliferative activity against human T47D cells assessed as cell growth at 0.000001 M incubated for 48 hrs by SRB assay relative to control; assay type: functional; conditions: read-out: Activity
NCI-H522 [2] = assay: Antiproliferative activity against human NCI-H522 cells assessed as cell growth at 0.0000001 M incubated for 48 hrs by SRB assay relative to control; assay type: functional; conditions: dose 100 nM, read-out: Activity
UO-31 = assay: Growth inhibition against human UO-31 cells assessed as total growth inhibitory concentration incubated for 48 hrs by sulforhodamine B assay; assay type: functional
MDA-MB-468 = assay: Growth inhibition against human MDA-MB-468 cells assessed as total growth inhibitory concentration incubated for 48 hrs by sulforhodamine B assay; assay type: functional
UACC-62 = assay: Antiproliferative activity against human UACC-62 cells assessed as cell growth at 0.00000001 M incubated for 48 hrs by SRB assay relative to control; assay type: functional; conditions: dose 10 nM, read-out: Activity
HOP-62 = assay: Antiproliferative activity against human HOP-62 cells assessed as cell growth at 0.0001 M incubated for 48 hrs by SRB assay relative to control; assay type: functional; conditions: read-out: Activity
Procedure, shortened: (§1)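 NCI-60 five-dose screen (10^-4 to 10^-8 M). Cells grown in RPMI 1640 with 5% FBS and 2 mM L-glutamine, plated at 5,000-40,000 cells/well and preincubated 24 h. Drug given from DMSO stock, then 48 h at 37 °C, 5% CO2. For adherent lines, cells fixed with cold TCA, SRB-stained and read at 515 nm. Percent growth taken against time-zero and untreated control.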

UACC-257 = assay: Antiproliferative activity against human UACC-257 cells assessed as cell growth at 0.0000001 M incubated for 48 hrs by SRB assay relative to control; assay type: functional; conditions: dose 100 nM, read-out: Activity
NCI-H460 = assay: Growth inhibition against human NCI-H460 cells incubated for 48 hrs by sulforhodamine B assay; assay type: functional
CCRF-CEM = assay: Antiproliferative activity against human CCRF-CEM cells assessed as cell growth inhibition by measuring lethal concentration incubated for 48 hrs by sulforhodamine B assay; assay type: functional; conditions: read-out: LC50 (the source's name)
SK-MEL-5 [3] = assay: Antiproliferative activity against human SK-MEL-5 cells assessed as cell growth at 0.00001 M incubated for 48 hrs by SRB assay relative to control; assay type: functional; conditions: read-out: Activity
NCI-H23 [4] = assay: Antiproliferative activity against human NCI-H23 cells assessed as cell growth at 0.0001 M incubated for 48 hrs by SRB assay relative to control; assay type: functional; conditions: read-out: Activity
Hs-578T = assay: Antiproliferative activity against human Hs-578T cells assessed as cell growth at 0.00001 M incubated for 48 hrs by SRB assay relative to control; assay type: functional; conditions: read-out: Activity
Procedure, shortened: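 NCI-60 five-dose mode, 10^-4 to 10^-8 M in 10-fold steps. RPMI 1640, 5% FBS, 2 mM L-glutamine; 24 h preincubation, then 48 h drug exposure at 37 °C. Stocks in DMSO at 400× the top concentration, diluted in medium with gentamicin. TCA fixation, SRB staining, absorbance at 515 nm. Percent growth from time-zero (Tz), control (C) and test (Ti) readings.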

HOP-92 [5] = assay: Antiproliferative activity against human HOP-92 cells assessed as cell growth at 0.00001 M incubated for 48 hrs by SRB assay relative to control; assay type: functional; conditions: read-out: Activity; procedure, shortened: as §1
NCI-H23 [6] = assay: Growth inhibition against human NCI-H23 cells incubated for 48 hrs by sulforhodamine B assay; assay type: functional
MDA-MB-435 = assay: Antiproliferative activity against human MDA-MB-435 cells assessed as cell growth at 0.0001 M incubated for 48 hrs by SRB assay relative to control; assay type: functional; conditions: read-out: Activity
SK-MEL-28 = assay: Antiproliferative activity against human SK-MEL-28 cells assessed as cell growth at 0.000001 M incubated for 48 hrs by SRB assay relative to control; assay type: functional; conditions: read-out: Activity
Malme-3M = assay: Antiproliferative activity against human Malme-3M cells assessed as cell growth at 0.0000001 M incubated for 48 hrs by SRB assay relative to control; assay type: functional; conditions: dose 100 nM, read-out: Activity
TK-10 = assay: Antiproliferative activity against human TK-10 cells assessed as cell growth at 0.0001 M incubated for 48 hrs by SRB assay relative to control; assay type: functional; conditions: read-out: Activity
NCI-H522 [7] = assay: Antiproliferative activity against human NCI-H522 cells assessed as cell growth inhibition by measuring lethal concentration incubated for 48 hrs by sulforhodamine B assay; assay type: functional; conditions: read-out: LC50 (the source's name)
HEK293 = assay: Cytotoxicity against human HEK293 cells assessed as reduction in cell viability at 0.000001 M incubated for 48 hrs by MTT colorimetric assay relative to control; assay type: toxicity, cell-based; conditions: hek293, 48 h, 1 µM
OVCAR-8 = assay: Antiproliferative activity against human OVCAR-8 cells assessed as cell growth at 0.0000001 M incubated for 48 hrs by SRB assay relative to control; assay type: functional; conditions: dose 100 nM, read-out: Activity
NCI/ADR-RES = assay: Antiproliferative activity against human NCI/ADR-RES cells assessed as cell growth at 0.00000001 M incubated for 48 hrs by SRB assay relative to control; assay type: functional; conditions: dose 10 nM, read-out: Activity
DU-145 = assay: Antiproliferative activity against human DU-145 cells assessed as cell growth at 0.0000001 M incubated for 48 hrs by SRB assay relative to control; assay type: functional; conditions: dose 100 nM, read-out: Activity
Procedure, shortened: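 NCI-60 five-dose screen over 10^-4–10^-8 M (10-fold dilutions). Cells grown in RPMI 1640 with 5% FBS and 2 mM L-glutamine, seeded at 5,000–40,000 cells/well and preincubated 24 h. Drug from DMSO stock, 48 h at 37 °C, 5% CO2. Adherent cells TCA-fixed and stained with 0.4% SRB; A515 read. Percent growth = (Ti−Tz)/(C−Tz)×100, or (Ti−Tz)/Tz×100 when Ti<Tz.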

HCT-15 = assay: Antiproliferative activity against human HCT-15 cells assessed as cell growth at 0.00000001 M incubated for 48 hrs by SRB assay relative to control; assay type: functional; conditions: dose 10 nM, read-out: Activity; procedure, shortened: as §1
OVCAR-4 = assay: Antiproliferative activity against human OVCAR-4 cells assessed as cell growth at 0.000001 M incubated for 48 hrs by SRB assay relative to control; assay type: functional; conditions: read-out: Activity
IGROV-1 = assay: Growth inhibition against human IGROV-1 cells incubated for 48 hrs by sulforhodamine B assay; assay type: functional
SF-268 = assay: Growth inhibition against human SF-268 cells assessed as total growth inhibitory concentration incubated for 48 hrs by sulforhodamine B assay; assay type: functional
RPMI-8226 = assay: Antiproliferative activity against human RPMI-8226 cells assessed as cell growth at 0.000001 M incubated for 48 hrs by SRB assay relative to control; assay type: functional; conditions: read-out: Activity
M14 [8] = assay: Growth inhibition against human M14 cells incubated for 48 hrs by sulforhodamine B assay; assay type: functional
M14 [9] = assay: Antiproliferative activity against human M14 cells assessed as cell growth at 0.0001 M incubated for 48 hrs by SRB assay relative to control; assay type: functional; conditions: read-out: Activity
SK-MEL-5 [10] = assay: Growth inhibition against human SK-MEL-5 cells assessed as total growth inhibitory concentration incubated for 48 hrs by sulforhodamine B assay; assay type: functional
NCI-H322M = assay: Growth inhibition against human NCI-H322M cells assessed as total growth inhibitory concentration incubated for 48 hrs by sulforhodamine B assay; assay type: functional

SMILES | GI50 (HOP-92 [1]) [nM] | growth at 1 µM (T47D) [%] | growth at 0.1 µM (NCI-H522 [2]) [%] | TGI (UO-31) [nM] | TGI (MDA-MB-468) [nM] | growth at 0.01 µM (UACC-62) [%] | growth at 100 µM (HOP-62) [%] | growth at 0.1 µM (UACC-257) [%] | GI50 (NCI-H460) [nM] | CC50 (CCRF-CEM) [nM] | growth at 10 µM (SK-MEL-5 [3]) [%] | growth at 100 µM (NCI-H23 [4]) [%] | growth at 10 µM (Hs-578T) [%] | growth at 10 µM (HOP-92 [5]) [%] | GI50 (NCI-H23 [6]) [nM] | growth at 100 µM (MDA-MB-435) [%] | growth at 1 µM (SK-MEL-28) [%] | growth at 0.1 µM (Malme-3M) [%] | growth at 100 µM (TK-10) [%] | CC50 (NCI-H522 [7]) [nM] | further results
c1ccc(Cn2cnc3ccc(-c4nc(-c5ccc6c(c5)ncn6C5CCCCC5)cn5ccnc45)cc32)cc1 | 1250 | 61 | 90 | 4550 | 4430 | 92 | 5 | 105 | 2300 | > 100000 | -90 | -79 | 1 | -90 | 1880 | 2 | 87 | 92 | 13 | > 100000 | Activity (HEK293): 14.11%; growth at 0.1 µM (OVCAR-8): 114%; growth at 0.01 µM (NCI/ADR-RES): 100%; growth at 0.1 µM (DU-145): 98%; growth at 0.01 µM (HCT-15): 92%; growth at 1 µM (OVCAR-4): 96%; GI50 (IGROV-1): 2140 nM; TGI (SF-268): > 100000 nM; growth at 1 µM (RPMI-8226): 55%; GI50 (M14 [8]): 1450 nM; growth at 100 µM (M14 [9]): 6%; TGI (SK-MEL-5 [10]): 2960 nM; TGI (NCI-H322M): > 100000 nM
COc1ccc(-c2cn3ccnc3c(-c3ccc4ncn(C5CCCCC5)c4c3)n2)cc1 | 1180 | 45 | 87 | > 100000 | > 100000 | 94 | 8 | 104 | 622 | > 100000 | -40 | 22 | 6 | 2 | 2110 | 11 | 58 | 95 | -3 | > 100000 | Activity (HEK293): 15.07%; growth at 0.1 µM (OVCAR-8): 106%; growth at 0.01 µM (NCI/ADR-RES): 100%; growth at 0.1 µM (DU-145): 102%; growth at 0.01 µM (HCT-15): 94%; growth at 1 µM (OVCAR-4): 84%; GI50 (IGROV-1): 921 nM; TGI (SF-268): > 100000 nM; growth at 1 µM (RPMI-8226): 86%; GI50 (M14 [8]): 612 nM; growth at 100 µM (M14 [9]): 8%; TGI (SK-MEL-5 [10]): 3200 nM; TGI (NCI-H322M): > 100000 nM

From ChEMBL document CHEMBL5247578, “Effective synthesis of benzimidazoles-imidazo[1,2-a]pyrazine conjugates: A comparative study of mono-and bis-benzimidazoles for antitumor activity” (Eur J Med Chem, 2019)
